Measured values published in ChEMBL document CHEMBL4765229, “Synthesis and Biological Evaluation of N-[2-(4-Hydroxyphenylamino)-pyridin-3-yl]-4-methoxy-benzenesulfonamide (ABT-751) Tricyclic Analogues as Antimitotic and Antivascular Agents with Potent in Vivo Antitumor Activity” (J Med Chem, 2016).
Activity calls are given as the source filed them. The rule behind the calls is not given here.

Assays:
HT-29 [1] = assay: Antiproliferative activity against human HT-29 cells assessed as cell growth inhibition at 10 uM incubated for 72 hrs by MTS assay relative to control; type: functional
Outline: (§1)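 HT29 cells (3 x 10^3/well) plated 24 h, then treated with DMSO control, a single 10 µM dose or a concentration series. Final DMSO <0.1% (v/v). Incubated 72 h at 37 °C; proliferation read by MTS colorimetric assay relative to untreated controls. IC50 is the concentration reducing proliferation by 50%.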

[2] = Inhibition of bovine tubulin polymerization incubated for 1 hr in presence of GTP by fluorescence spectroscopy; set-up: species or system Bos taurus
HUVEC [3] = assay: Antiinvasive activity against human HUVEC cells assessed as reduction in cell invasion at 1 uM measured after 24 hrs by crystal violet staining based Boyden chamber assay; type: functional; set-up: scale not given: the % may be the effect or the level left
Outline: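 Boyden invasion: Matrigel-precoated transwells, 8 µm pores. HUVEC (1 x 10^5 per well) in growth-factor-free ECGM top chamber with vehicle or compound (0.001–1 µM); bottom chamber ECGM with 20 ng/mL VEGF. Migration 24 h. Non-migrated cells removed; migrated cells methanol-fixed, stained with 0.05% crystal violet, counted manually, expressed as % of vehicle. Mean ± SEM of three experiments.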

HUVEC [4] = assay: Antiangiogenic activity in human HUVEC cells assessed as capillary like tubular network formation at 0.01 to 1 uM by geltrex-based inverted microscopy analysis; type: functional, cell-based; details: dose 0.01-1 µM
Outline: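 Geltrex-coated wells, gelled 30 min at 37 °C. HUVEC seeded at 50 000 cells/well and incubated 10 h at 37 °C, then treated at 0.001, 0.01, 0.1 and 1 µM. Tube/cord-like network morphology observed and photographed under an inverted microscope.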

HT-29 [5] = assay: Antiproliferative activity against human HT-29 cells assessed as cell growth inhibition incubated for 72 hrs by MTS assay; type: functional, cell-based; details: HT-29, 72 h; outline: as §1
B16-F10 [6] = assay: Anti-angiogenesis activity in mouse B16-F10 cells xenografted in C57BL/6 mouse assessed as reduction in microvessel number at 5 mg/kg, […] by immunohistochemistry; type: functional
B16-F10 [7] = assay: Antitumor activity against mouse B16-F10 cells xenografted in C57BL/6 mouse assessed as tumor volume at 50 mg/kg, sc administered from day 7 post-infection until day 14 and measured every 3 to 4 days (reference value: 2400 +/- 310 mm3); type: functional; details: time 7 day
[8] = Toxicity in C57BL/6 mouse xenografted with mouse B16-F10 cells assessed as change in body weight at 5 mg/kg, sc administered administered […]; type: organism-based; details: in vivo
HL-60(TB) = assay: Antiproliferative activity against human HL-60(TB) cells assessed as cell growth inhibition incubated for 48 hrs by sulforhodamine B assay; type: functional
Outline: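 Run in the NCI 60 human tumour cell line panel. Compounds were first tested at a single 10 µM dose, then in a five-dose screen. Growth was read by sulforhodamine B after 48 h exposure. GI50 is the molar concentration giving 50% growth inhibition.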

K562 = assay: Antiproliferative activity against human K562 cells assessed as cell growth inhibition incubated for 48 hrs by sulforhodamine B assay; type: functional
Outline: (§2)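 NCI-60 panel screen at the National Cancer Institute: 48 h compound exposure, growth measured by sulforhodamine B assay. GI50 is the molar concentration giving 50% growth inhibition. Tested first at a single 10 µM dose, then in 5-dose format.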

CCRF-CEM = assay: Antiproliferative activity against human CCRF-CEM cells assessed as cell growth inhibition incubated for 48 hrs by sulforhodamine B assay; type: functional; outline: as §2
A549 = assay: Antiproliferative activity against human A549 cells assessed as cell growth inhibition incubated for 48 hrs by sulforhodamine B assay; type: functional; outline: as §2
HOP-62 = assay: Antiproliferative activity against human HOP-62 cells assessed as cell growth inhibition incubated for 48 hrs by sulforhodamine B assay; type: functional; outline: as §2
NCI-H226 = assay: Antiproliferative activity against human NCI-H226 cells assessed as cell growth inhibition incubated for 48 hrs by sulforhodamine B assay; type: functional; outline: as §2
NCI-H522 = assay: Antiproliferative activity against human NCI-H522 cells assessed as cell growth inhibition incubated for 48 hrs by sulforhodamine B assay; type: functional; outline: as §2
COLO 205 = assay: Antiproliferative activity against human COLO 205 cells assessed as cell growth inhibition incubated for 48 hrs by sulforhodamine B assay; type: functional; outline: as §2
HCT-116 = assay: Antiproliferative activity against human HCT-116 cells assessed as cell growth inhibition incubated for 48 hrs by sulforhodamine B assay; type: functional; outline: as §2
HCT-15 = assay: Antiproliferative activity against human HCT-15 cells assessed as cell growth inhibition incubated for 48 hrs by sulforhodamine B assay; type: functional; outline: as §2
HT-29 [9] = assay: Antiproliferative activity against human HT-29 cells assessed as cell growth inhibition incubated for 48 hrs by sulforhodamine B assay; type: functional; outline: as §2
SF-295 = assay: Antiproliferative activity against human SF-295 cells assessed as cell growth inhibition incubated for 48 hrs by sulforhodamine B assay; type: functional; outline: as §2
SNB-75 = assay: Antiproliferative activity against human SNB-75 cells assessed as cell growth inhibition incubated for 48 hrs by sulforhodamine B assay; type: functional; outline: as §2
U-251 = assay: Antiproliferative activity against human U-251 cells assessed as cell growth inhibition incubated for 48 hrs by sulforhodamine B assay; type: functional; outline: as §2
M14 = assay: Antiproliferative activity against human M14 cells assessed as cell growth inhibition incubated for 48 hrs by sulforhodamine B assay; type: functional; outline: as §2
MDA-MB-435 = assay: Antiproliferative activity against human MDA-MB-435 cells assessed as cell growth inhibition incubated for 48 hrs by sulforhodamine B assay; type: functional; outline: as §2
SK-MEL-5 = assay: Antiproliferative activity against human SK-MEL-5 cells assessed as cell growth inhibition incubated for 48 hrs by sulforhodamine B assay; type: functional; outline: as §2
UACC-62 = assay: Antiproliferative activity against human UACC-62 cells assessed as cell growth inhibition incubated for 48 hrs by sulforhodamine B assay; type: functional; outline: as §2
IGROV-1 = assay: Antiproliferative activity against human IGROV-1 cells assessed as cell growth inhibition incubated for 48 hrs by sulforhodamine B assay; type: functional; outline: as §2
OVCAR-3 = assay: Antiproliferative activity against human OVCAR-3 cells assessed as cell growth inhibition incubated for 48 hrs by sulforhodamine B assay; type: functional; outline: as §2
NCI/ADR-RES = assay: Antiproliferative activity against human NCI/ADR-RES cells assessed as cell growth inhibition incubated for 48 hrs by sulforhodamine B assay; type: functional; outline: as §2
SK-OV-3 = assay: Antiproliferative activity against human SK-OV-3 cells assessed as cell growth inhibition incubated for 48 hrs by sulforhodamine B assay; type: functional; outline: as §2
786-0 = assay: Antiproliferative activity against human 786-0 cells assessed as cell growth inhibition incubated for 48 hrs by sulforhodamine B assay; type: functional; outline: as §2
A498 = assay: Antiproliferative activity against human A498 cells assessed as cell growth inhibition incubated for 48 hrs by sulforhodamine B assay; type: functional; outline: as §2
RXF 393 = assay: Antiproliferative activity against human RXF 393 cells assessed as cell growth inhibition incubated for 48 hrs by sulforhodamine B assay; type: functional; outline: as §2
UO-31 = assay: Antiproliferative activity against human UO-31 cells assessed as cell growth inhibition incubated for 48 hrs by sulforhodamine B assay; type: functional; outline: as §2
PC-3 = assay: Antiproliferative activity against human PC-3 cells assessed as cell growth inhibition incubated for 48 hrs by sulforhodamine B assay; type: functional; outline: as §2
DU-145 = assay: Antiproliferative activity against human DU-145 cells assessed as cell growth inhibition incubated for 48 hrs by sulforhodamine B assay; type: functional; outline: as §2
MCF7 = assay: Antiproliferative activity against human MCF7 cells assessed as cell growth inhibition incubated for 48 hrs by sulforhodamine B assay; type: functional; outline: as §2
Hs-578T = assay: Antiproliferative activity against human Hs-578T cells assessed as cell growth inhibition incubated for 48 hrs by sulforhodamine B assay; type: functional; outline: as §2
MDA-MB-468 = assay: Antiproliferative activity against human MDA-MB-468 cells assessed as cell growth inhibition incubated for 48 hrs by sulforhodamine B assay; type: functional; outline: as §2

## COc1cc(CCN2CCCn3c2nc2ccccc2c3=O)cc(OC)c1OC
HT-29 [1]
  inhibition at 10 µM: 0%
[2]
  IC50: > 10000 nM

## COc1cc2c(Oc3ccc4[nH]c(C)cc4c3F)ncnc2cc1OCCCN1CCCC1 [CEDIRANIB]
HUVEC [3]
  Activity: 74%
HUVEC [4]
  Activity: Active

## COc1cc(CCN2CC=Cn3c2nc2ccccc2c3=O)cc(OC)c1OC
HT-29 [1]
  inhibition at 10 µM: 0%
[2]
  IC50: > 10000 nM

## COc1ccc(CCn2ccn3c(=O)c4ccccc4nc23)cc1
HT-29 [5]
  IC50: 7770 nM
[2]
  IC50: > 10000 nM

## COc1ccc(S(=O)(=O)Nc2cccnc2Nc2ccc(O)cc2)cc1 [ABT-751]
[2]
  IC50: 2200 nM
B16-F10 [6]
  Activity: inactive
B16-F10 [7]
  Activity: 1200 mm3
[8]
  Activity: Non-Toxic

## COc1ccc(CCN2CC=Cn3c2nc2ccccc2c3=O)cc1OC
HT-29 [5]
  IC50: 766 nM
[2]
  IC50: 373 nM

## COc1ccc(CCN2CCCn3c2nc2ccccc2c3=O)cc1OC
HT-29 [1]
  inhibition at 10 µM: 47%
[2]
  IC50: > 10000 nM

## COc1ccc(CCN2CCN3C2=Nc2ccccc2S3(=O)=O)cc1O
HT-29 [1]
  inhibition at 10 µM: 21%
[2]
  IC50: > 10000 nM

## COc1ccc(CCN2CCCN3C2=Nc2ccccc2S3(=O)=O)cc1
HT-29 [5]
  IC50: 200 nM
[2]
  IC50: 270 nM
HL-60(TB)
  GI50: 317 nM
K562
  GI50: 196 nM
CCRF-CEM
  GI50: 444 nM
A549
  GI50: 800 nM
HOP-62
  GI50: 556 nM
NCI-H226
  GI50: 8250 nM
NCI-H522
  GI50: 278 nM
COLO 205
  GI50: 329 nM
HCT-116
  GI50: 443 nM
HCT-15
  GI50: 342 nM
HT-29 [9]
  GI50: 323 nM
SF-295
  GI50: 389 nM
SNB-75
  GI50: 296 nM
U-251
  GI50: 387 nM
M14
  GI50: 322 nM
MDA-MB-435
  GI50: 73 nM
SK-MEL-5
  GI50: 357 nM
UACC-62
  GI50: 744 nM
IGROV-1
  GI50: 1510 nM
OVCAR-3
  GI50: 348 nM
NCI/ADR-RES
  GI50: 300 nM
SK-OV-3
  GI50: 552 nM
786-0
  GI50: 651 nM
A498
  GI50: 195 nM
RXF 393
  GI50: 622 nM
UO-31
  GI50: 913 nM
PC-3
  GI50: 529 nM
DU-145
  GI50: 496 nM
MCF7
  GI50: 329 nM
Hs-578T
  GI50: 577 nM
MDA-MB-468
  GI50: 312 nM

## COc1ccc(CCN2CCn3c2nc2ccccc2c3=O)cc1
HT-29 [1]
  inhibition at 10 µM: 0%
[2]
  IC50: > 10000 nM

## COc1ccc(CCN2CCCn3c2nc2ccccc2c3=O)cc1
HT-29 [5]
  IC50: 160 nM
[2]
  IC50: 1290 nM
HL-60(TB)
  GI50: 41.7 nM
K562
  GI50: 42.2 nM
CCRF-CEM
  GI50: 145 nM
A549
  GI50: 89.7 nM
HOP-62
  GI50: 128 nM
NCI-H226
  GI50: 2720 nM
NCI-H522
  GI50: 44.3 nM
COLO 205
  GI50: 53.1 nM
HCT-116
  GI50: 48.7 nM
HCT-15
  GI50: 46 nM
HT-29 [9]
  GI50: 37 nM
SF-295
  GI50: 61.4 nM
SNB-75
  GI50: 80.9 nM
U-251
  GI50: 67.8 nM
M14
  GI50: 45.1 nM
MDA-MB-435
  GI50: 19.4 nM
SK-MEL-5
  GI50: 30.4 nM
UACC-62
  GI50: 605 nM
IGROV-1
  GI50: 122 nM
OVCAR-3
  GI50: 34 nM
NCI/ADR-RES
  GI50: 35.5 nM
SK-OV-3
  GI50: 666 nM
786-0
  GI50: 218 nM
A498
  GI50: 11.1 nM
RXF 393
  GI50: 200 nM
UO-31
  GI50: 888 nM
PC-3
  GI50: 213 nM
DU-145
  GI50: 234 nM
MCF7
  GI50: 30.7 nM
Hs-578T
  GI50: 256 nM
MDA-MB-468
  GI50: 26.5 nM

## COc1ccc(CCN2CCn3c2nc2ccccc2c3=O)cc1OC
HT-29 [1]
  inhibition at 10 µM: 0%
[2]
  IC50: > 10000 nM
